Experiments:
NF-κB = type: cell-based, human; conditions: Homo sapiens, SW1353, read-out: NF-κB IC50
Summary of the method: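 SW1353 cells were grown in DMEM/F12 with 10% FBS and electroporated with an NF-κB luciferase plasmid (50 μg/mL; 160 V, one 70-ms pulse). They were plated at 1.25 × 10⁵ cells/well for 24 h. […] Parthenolide was the reference; Sp-1 served as control factor.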

[1] = In vitro cytotoxicity, Neutral Red assay; type: cell-based; conditions: human, KB oral epidermal carcinoma cells
Summary of the method: (§1)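 Cells grown in RPMI-1640 with 10% bovine calf serum and amikacin (60 mg/L), 37°C, 5% CO₂, 95% humidity. Seeded at 25,000 cells/well, grown 24 h. Test samples diluted in serum-free medium, exposure 48 h. Viable cells counted by Neutral Red uptake; % viability loss against vehicle control. IC50 from dose curves, triplicate, means reported.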

[2] = In vitro cytotoxicity, Neutral Red assay; type: cell-based; conditions: African green monkey, Vero cells (kidney fibroblasts)
Summary of the method: (§2)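 Cells were kept in RPMI-1640 with 10% bovine calf serum and amikacin 60 mg/L at 37 °C, 5% CO₂. They were seeded at 25,000 cells/well and grown 24 h, then exposed 48 h to test compound diluted in serum-free medium, tested up to 25 μg/ml. Viability was read by Neutral Red, as % decrease versus vehicle. IC50 came from dose curves, in triplicate, with doxorubicin as reference.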

[3] = In vitro cytotoxicity, Neutral Red assay; type: cell-based; conditions: human, SK-OV-3 ovary carcinoma cells
Summary of the method: as §1

[4] = In vitro cytotoxicity, Neutral Red assay; type: cell-based; conditions: human, BT-549 breast ductal carcinoma cells
Summary of the method: as §2

[5] = In vitro cytotoxicity, Neutral Red assay; type: cell-based; conditions: pig, LLC-PK11 pig kidney epithelial cells
Summary of the method: as §2

[6] = In vitro cytotoxicity, Neutral Red assay; type: cell-based; conditions: human, SK-MEL malignant melanoma cells
Summary of the method: as §2

iNOS = iNOS (Mus musculus, UniProt P29477); assay: iNOS inhibitory assay in LPS-induced mouse macrophages; type: cell-based; conditions: LPS-induced RAW264.7 macrophages
[7] = cited from earlier work

O=c1oc2ccccc2n1CCCCN1CCN(CCn2c(=O)oc3ccccc32)CC1 [Compound 5c, 3-(2-(4-(4-(2-oxobenzo[d]oxazol-3(2H)-yl)butyl)piperazin-1-yl)ethyl)benzo[d]oxazol-2(3H)-one]
IC50 (NF-κB): > 25 mg/L | IC50 at 48 h [1]: > 25 mg/L | IC50 at 48 h [2]: > 25 mg/L | IC50 at 48 h [3]: > 25 mg/L | IC50 at 48 h [4]: > 25 mg/L | IC50 at 48 h [5]: > 25 mg/L | IC50 at 48 h [6]: > 25 mg/L

O=c1oc2ccccc2n1CCCCN1CCN(CCCCn2c(=O)oc3ccccc32)CC1 [Compound 3e, 3,3′-(piperazine-1,4-diylbis(butane-4,1-diyl))bis(benzo[d]oxazol-2(3H)-one)]
IC50 (NF-κB): > 25 mg/L | IC50 at 48 h [1]: > 25 mg/L | IC50 at 48 h [2]: > 25 mg/L | IC50 at 48 h [3]: > 25 mg/L | IC50 at 48 h [4]: > 25 mg/L | IC50 at 48 h [5]: > 25 mg/L | iNOS inhibitory activity (in words) (iNOS): no activity | IC50 at 48 h [6]: > 25 mg/L

O=c1sc2ccccc2n1CCCCN1CCN(CCn2c(=O)sc3ccccc32)CC1 [Compound 5d, 3-(2-(4-(4-(2-oxobenzo[d]thiazol-3(2H)-yl)butyl)piperazin-1-yl)ethyl)benzo[d]thiazol-2(3H)-one]
IC50 (NF-κB): > 25 mg/L | IC50 at 48 h [1]: > 25 mg/L | IC50 at 48 h [2]: > 25 mg/L | IC50 at 48 h [3]: > 25 mg/L | IC50 at 48 h [4]: > 25 mg/L | IC50 at 48 h [5]: > 25 mg/L | IC50 at 48 h [6]: > 25 mg/L

O=c1oc2ccccc2n1CCCN1CCN(CCn2c(=O)oc3ccccc32)CC1 [Compound 5a, 3-(3-(4-(2-(2-oxobenzo[d]oxazol-3(2H)-yl)ethyl)piperazin-1-yl)propyl)benzo[d]oxazol-2(3H)-one]
IC50 (NF-κB): > 25 mg/L | IC50 at 48 h [1]: > 25 mg/L | IC50 at 48 h [2]: > 25 mg/L | IC50 at 48 h [3]: > 25 mg/L | IC50 at 48 h [4]: > 25 mg/L | IC50 at 48 h [5]: > 25 mg/L | IC50 at 48 h [6]: > 25 mg/L

O=c1sc2ccccc2n1CCN1CCN(CCn2c(=O)sc3ccccc32)CC1 [Compound 3b, 3,3′-(2,2′-(piperazine-1,4-diyl)bis(ethane-2,1-diyl))dibenzo[d]thaizol-2(3H)-one]
IC50 (NF-κB): > 25 mg/L | IC50 at 48 h [1]: > 25 mg/L | IC50 at 48 h [2]: > 25 mg/L | IC50 at 48 h [3]: > 25 mg/L | IC50 at 48 h [4]: > 25 mg/L | IC50 at 48 h [5]: > 25 mg/L | IC50 at 48 h [6]: > 25 mg/L

O=C(c1ccccc1)c1ccc2[nH]c(=O)sc2c1 [Compound S-14080]
anti-inflammatory and antinociceptive activities (in words) [7]: superior to acetylsalicylic acid and equivalent to glafenine

O=c1sc2ccccc2n1CCCCN1CCN(CCCCn2c(=O)sc3ccccc32)CC1 [Compound 3f, 3,3′-(piperazine-1,4-diylbis(butane-4,1-diyl))bis(benzo[d]thiazol-2(3H)-one)]
IC50 at 48 h [1]: > 25 mg/L | IC50 at 48 h [2]: > 25 mg/L | IC50 at 48 h [3]: > 25 mg/L | IC50 at 48 h [4]: > 25 mg/L | IC50 at 48 h [5]: > 25 mg/L | iNOS inhibitory activity (in words) (iNOS): no activity | IC50 at 48 h [6]: > 25 mg/L

O=c1oc2ccccc2n1CCCCCCN1CCN(CCCn2c(=O)oc3ccccc32)CC1 [Compound 5m, 3-(3-(4-(6-(2-oxobenzo[d]oxazol-3(2H)-yl)hexyl)piperazin-1-yl)propyl)benzo[d]oxazol-2(3H)-one]
IC50 (NF-κB): > 25 mg/L | IC50 at 48 h [1]: > 25 mg/L | IC50 at 48 h [2]: > 25 mg/L | IC50 at 48 h [3]: > 25 mg/L | IC50 at 48 h [4]: > 25 mg/L | IC50 at 48 h [5]: > 25 mg/L | IC50 at 48 h [6]: > 25 mg/L

O=c1oc2ccccc2n1CCN1CCN(CCn2c(=O)oc3ccccc32)CC1 [Compound 3a, 3,3′-(piperazine-1,4-diylbis(ethane-2,1-diyl))bis(benzo[d]oxazol-2(3H)-one)]
IC50 (NF-κB): > 25 mg/L | IC50 at 48 h [1]: > 25 mg/L | IC50 at 48 h [2]: > 25 mg/L | IC50 at 48 h [3]: > 25 mg/L | IC50 at 48 h [4]: > 25 mg/L | IC50 at 48 h [5]: > 25 mg/L | IC50 at 48 h [6]: > 25 mg/L
